Measured values as given in ChEMBL document CHEMBL4422663, “Suppression of Tumor Growth and Metastases by Targeted Intervention in Urokinase Activity with Cyclic Peptides” (J Med Chem, 2019).
The source made the active and inactive calls. The rule behind the calls is not given here. Positions of bridges follow the written chain, without caps; N, C: chain ends. Residues, ends and D or L forms follow the SMILES beside them.

Assays:
[1] = molecular target: T1, Urokinase-type plasminogen activator (Mus musculus, UniProt P06869); experiment: Inhibition of mouse uPA serine protease domain preincubated for 15 mins followed by chromogenic substrate addition
T1 sequence (P06869 21-178 limits assumed): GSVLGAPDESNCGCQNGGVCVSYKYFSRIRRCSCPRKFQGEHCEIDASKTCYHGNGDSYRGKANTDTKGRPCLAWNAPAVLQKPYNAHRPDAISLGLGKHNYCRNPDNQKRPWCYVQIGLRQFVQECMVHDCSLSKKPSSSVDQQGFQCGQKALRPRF
T1 sequence (P06869 180-433 limits assumed): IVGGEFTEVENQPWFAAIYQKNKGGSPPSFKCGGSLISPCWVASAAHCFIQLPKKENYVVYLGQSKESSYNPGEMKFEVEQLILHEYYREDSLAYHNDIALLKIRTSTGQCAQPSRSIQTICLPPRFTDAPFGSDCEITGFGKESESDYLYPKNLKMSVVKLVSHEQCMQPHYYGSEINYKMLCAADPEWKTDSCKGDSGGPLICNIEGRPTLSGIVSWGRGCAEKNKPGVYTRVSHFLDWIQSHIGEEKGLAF

[2] = molecular target: Tissue-type plasminogen activator (Mus musculus, UniProt P11214); experiment: Inhibition of mouse tissue-type plasminogen activator preincubated for 15 mins followed by chromogenic substrate addition
[3] = molecular target: T2, Suppressor of tumorigenicity 14 protein (Homo sapiens, UniProt Q9Y5Y6); experiment: Inhibition of human matriptase preincubated for 15 mins followed by chromogenic substrate addition
T2 sequence (Q9Y5Y6 whole entry): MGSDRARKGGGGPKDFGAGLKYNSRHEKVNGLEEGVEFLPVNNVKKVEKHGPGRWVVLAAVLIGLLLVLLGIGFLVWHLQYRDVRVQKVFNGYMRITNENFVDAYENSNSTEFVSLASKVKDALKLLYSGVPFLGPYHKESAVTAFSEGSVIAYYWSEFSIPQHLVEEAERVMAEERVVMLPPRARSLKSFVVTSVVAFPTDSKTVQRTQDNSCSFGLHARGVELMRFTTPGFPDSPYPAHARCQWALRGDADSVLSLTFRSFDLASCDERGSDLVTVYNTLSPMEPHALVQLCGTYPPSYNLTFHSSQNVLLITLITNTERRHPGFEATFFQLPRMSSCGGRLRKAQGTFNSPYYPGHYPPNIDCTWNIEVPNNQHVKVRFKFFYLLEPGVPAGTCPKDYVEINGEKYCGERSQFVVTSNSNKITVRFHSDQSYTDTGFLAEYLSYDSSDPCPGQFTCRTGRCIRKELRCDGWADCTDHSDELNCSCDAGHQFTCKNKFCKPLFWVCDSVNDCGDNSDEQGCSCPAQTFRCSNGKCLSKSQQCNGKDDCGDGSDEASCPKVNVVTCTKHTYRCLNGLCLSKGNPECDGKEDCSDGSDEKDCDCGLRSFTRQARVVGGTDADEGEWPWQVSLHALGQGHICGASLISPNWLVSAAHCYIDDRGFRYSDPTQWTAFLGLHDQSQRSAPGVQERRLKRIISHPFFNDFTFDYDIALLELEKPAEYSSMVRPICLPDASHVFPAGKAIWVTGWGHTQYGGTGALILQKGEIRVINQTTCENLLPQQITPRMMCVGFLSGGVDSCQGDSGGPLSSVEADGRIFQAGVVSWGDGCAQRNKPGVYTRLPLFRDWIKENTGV

[4] = molecular target: Urokinase-type plasminogen activator (Mus musculus) (UniProt P06869); experiment: Inhibition of the intrinsic peri-cellular uPA in mouse CT26 cells assessed as reduction in cell migration at 30 to 100 uM measured every hour by wound healing assay relative to control; assay type: cell-based
Chain of Urokinase-type plasminogen activator (Mus musculus) (P06869 21-178 limits assumed): as the sequence (P06869 21-178 limits assumed) above
Chain of Urokinase-type plasminogen activator (Mus musculus) (P06869 180-433 limits assumed): as the sequence (P06869 180-433 limits assumed) above

CT26 [5] = experiment: Antimetastatic activity against GFP-fused mouse CT26 cells allografted in Balb/c mouse assessed as reduction in relative fluorescence at 12.3 mg/kg, ip administered daily for 15 days by fluorescence-based assay; assay type: functional, organism-based
In short: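 Lung metastasis model: male Balb/c mice (~20 g, 6/group) given 10^6 GFP-CT-26 cells i.v. with peptide or saline, daily i.p. dosing Day 1–15, sacrificed Day 16. Resected lungs imaged for GFP with 488 nm excitation, emission 520; signal collected over 20×20 mm2 per lung; non-implanted normal group used for background subtraction.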

CT26 [6] = experiment: Anti-tumor activity against […] mouse CT26 cells allografted in Balb/c mouse assessed as tumor growth inhibition at 12.3 mg/kg, ip administered daily for 15 days and measured on day 16 by […]; assay type: functional; settings: read-out: TGI
In short: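 CT-26 cells implanted subcutaneously in right flank of Balb/c mice; once tumors reached about 150~200 mm3, daily intraperitoneal dosing with peptide or saline for 15 days. Mice sacrificed on Day 16; tumors resected and weighed; tumor growth reduction relative to saline group.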

[7] = molecular target: T1, Urokinase-type plasminogen activator; experiment: Inhibition of mouse uPA
CT26 [8] = experiment: Cytotoxicity against mouse CT26 cells at 100 uM; assay type: cell-based; settings: ct26, 100 µM
[9] = molecular target: Tissue-type plasminogen activator (Homo sapiens, UniProt P00750); experiment: Inhibition of human tissue-type plasminogen activator preincubated for 15 mins followed by chromogenic substrate addition
Chain of Tissue-type plasminogen activator (Homo sapiens, UniProt P00750) (P00750 whole entry): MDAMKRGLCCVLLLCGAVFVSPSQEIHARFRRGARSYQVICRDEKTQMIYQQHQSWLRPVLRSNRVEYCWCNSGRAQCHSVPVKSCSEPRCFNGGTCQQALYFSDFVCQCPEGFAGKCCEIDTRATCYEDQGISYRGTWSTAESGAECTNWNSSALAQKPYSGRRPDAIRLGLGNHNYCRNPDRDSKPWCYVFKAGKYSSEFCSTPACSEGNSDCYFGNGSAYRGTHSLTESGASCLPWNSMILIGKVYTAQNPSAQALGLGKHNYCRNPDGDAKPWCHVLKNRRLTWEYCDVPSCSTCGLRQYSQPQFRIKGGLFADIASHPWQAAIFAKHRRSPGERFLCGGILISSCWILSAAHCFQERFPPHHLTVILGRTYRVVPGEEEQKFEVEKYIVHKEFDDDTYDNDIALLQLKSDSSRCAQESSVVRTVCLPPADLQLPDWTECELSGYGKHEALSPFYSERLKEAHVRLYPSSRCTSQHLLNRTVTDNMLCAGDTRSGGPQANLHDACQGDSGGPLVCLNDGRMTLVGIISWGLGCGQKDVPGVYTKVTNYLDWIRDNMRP

Prothrombin [10] = molecular target: Prothrombin (Homo sapiens, UniProt P00734); experiment: Inhibition of human thrombin preincubated for 15 mins followed by chromogenic substrate addition
[11] = molecular target: Vitamin K-dependent protein C (Homo sapiens, UniProt P04070); experiment: Inhibition of human activated protein C preincubated for 15 mins followed by chromogenic substrate addition
Chain of Vitamin K-dependent protein C (P04070 43-197 limits assumed): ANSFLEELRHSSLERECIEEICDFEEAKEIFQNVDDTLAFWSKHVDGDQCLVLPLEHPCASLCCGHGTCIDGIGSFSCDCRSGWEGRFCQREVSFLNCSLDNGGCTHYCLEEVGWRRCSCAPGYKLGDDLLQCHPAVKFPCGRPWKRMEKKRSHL
Chain of Vitamin K-dependent protein C (P04070 212-461 limits assumed): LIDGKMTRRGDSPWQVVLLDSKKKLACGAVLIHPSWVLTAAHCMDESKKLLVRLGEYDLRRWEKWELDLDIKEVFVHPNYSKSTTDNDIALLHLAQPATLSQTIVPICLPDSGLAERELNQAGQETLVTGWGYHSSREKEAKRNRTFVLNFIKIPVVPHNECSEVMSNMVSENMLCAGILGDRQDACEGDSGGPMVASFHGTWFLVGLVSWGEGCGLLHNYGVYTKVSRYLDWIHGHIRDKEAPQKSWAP

CT26 [12] = experiment: Antimetastatic activity against mouse CT26 cells allografted in Balb/c mouse assessed as reduction genomic DNA of metastatic cells at 12.3 mg/kg, ip administered daily for 15 days by qPCR analysis; assay type: functional, organism-based
In short: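 Male Balb/c mice (~20 g, 6/group) given 10^6 GFP-CT-26 cells i.v. in 200 µl mixed with peptide or saline, then daily i.p. peptide Day 1–15; sacrificed Day 16. Lung total DNA isolated after homogenization; 200 ng per SYBR Green qPCR, quantified against standard curve of CT-26 DNA spiked into normal lung DNA (0.135%-100%).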

Prothrombin [13] = molecular target: Prothrombin (Mus musculus, UniProt P19221); experiment: Inhibition of mouse thrombin preincubated for 15 mins followed by chromogenic substrate addition
CT26 [14] = experiment: Antimetastatic activity against GFP-fused mouse CT26 cells allografted in Balb/c mouse assessed as reduction in hyperplastic weights at 12.3 mg/kg, ip administered daily for 15 days by fluorescence-based assay; assay type: functional, organism-based
In short: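 Lung metastasis model: male Balb/c mice (~20 g, 6/group) given 10^6 GFP-CT-26 cells i.v. with peptide or saline, then daily i.p. dosing Day 1–15. Lungs resected and weighed immediately at sacrifice on Day 16; hyperplastic weight = lung weight minus weight of lungs from non-implanted normal mice.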

[15] = Toxicity in Balb/c mouse allografted with mouse CT26 cells assessed as effect on body weight at 12.3 mg/kg, ip administered daily for 15 days; assay type: organism-based; settings: in vivo, 360 h
In short: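 CT-26 tumour-bearing Balb/c mice dosed i.p. daily with peptide or saline; body weights recorded daily over the 15 days.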

CT26 [16] = experiment: Antimetastatic activity against mouse CT26 cells allografted in Balb/c mouse at 12.3 mg/kg, ip administered daily for 15 days by hematoxylin and eosin staining -based assay; assay type: functional, organism-based
In short: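 Lung metastasis model: male Balb/c mice given 10^6 GFP-CT-26 cells i.v., daily i.p. dosing Day 1–15, sacrificed Day 16. Formalin-fixed, paraffin-embedded lung sections stained with H&E for histology alongside normal lungs.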

[17] = molecular target: Urokinase-type plasminogen activator (Homo sapiens, UniProt P00749); experiment: Inhibition of human uPA preincubated for 15 mins followed by chromogenic substrate addition
Plasma kallikrein [18] = molecular target: Plasma kallikrein (Homo sapiens, UniProt P03952); experiment: Inhibition of human plasma kallikrein preincubated for 15 mins followed by chromogenic substrate addition
[19] = Inhibition of mouse trypsin preincubated for 15 mins followed by chromogenic substrate addition
[20] = molecular target: T1, Urokinase-type plasminogen activator; experiment: Binding affinity to mouse uPA by SPR assay
Plasminogen [21] = molecular target: Plasminogen (Mus musculus, UniProt P20918); experiment: Inhibition of mouse plasmin preincubated for 15 mins followed by chromogenic substrate addition
Chain of Plasminogen (Mus musculus, UniProt P20918) (P20918 98-581 limits assumed): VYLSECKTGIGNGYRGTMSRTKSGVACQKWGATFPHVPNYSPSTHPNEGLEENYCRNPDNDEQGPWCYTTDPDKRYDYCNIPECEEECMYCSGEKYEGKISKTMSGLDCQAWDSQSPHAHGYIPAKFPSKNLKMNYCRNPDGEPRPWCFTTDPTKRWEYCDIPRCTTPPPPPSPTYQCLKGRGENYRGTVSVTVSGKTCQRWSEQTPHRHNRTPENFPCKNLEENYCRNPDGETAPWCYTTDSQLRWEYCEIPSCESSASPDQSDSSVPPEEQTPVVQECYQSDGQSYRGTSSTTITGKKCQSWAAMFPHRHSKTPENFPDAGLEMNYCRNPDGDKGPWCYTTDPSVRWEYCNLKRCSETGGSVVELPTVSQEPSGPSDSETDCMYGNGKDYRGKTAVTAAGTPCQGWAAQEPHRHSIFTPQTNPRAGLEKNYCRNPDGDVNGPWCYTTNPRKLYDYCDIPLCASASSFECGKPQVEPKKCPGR
Chain of Plasminogen (Mus musculus, UniProt P20918) (P20918 582-812 limits assumed): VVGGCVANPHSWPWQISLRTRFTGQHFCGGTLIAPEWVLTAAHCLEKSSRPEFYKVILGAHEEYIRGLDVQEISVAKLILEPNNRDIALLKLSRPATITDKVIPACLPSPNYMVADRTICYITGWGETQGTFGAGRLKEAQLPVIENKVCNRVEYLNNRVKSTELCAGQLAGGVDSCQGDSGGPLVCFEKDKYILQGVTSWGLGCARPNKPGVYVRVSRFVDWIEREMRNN

Plasma kallikrein [22] = molecular target: Plasma kallikrein (Mus musculus, UniProt P26262); experiment: Inhibition of mouse plasma kallikrein preincubated for 15 mins followed by chromogenic substrate addition
Chain of Plasma kallikrein (Mus musculus, UniProt P26262) (P26262 20-390 limits assumed): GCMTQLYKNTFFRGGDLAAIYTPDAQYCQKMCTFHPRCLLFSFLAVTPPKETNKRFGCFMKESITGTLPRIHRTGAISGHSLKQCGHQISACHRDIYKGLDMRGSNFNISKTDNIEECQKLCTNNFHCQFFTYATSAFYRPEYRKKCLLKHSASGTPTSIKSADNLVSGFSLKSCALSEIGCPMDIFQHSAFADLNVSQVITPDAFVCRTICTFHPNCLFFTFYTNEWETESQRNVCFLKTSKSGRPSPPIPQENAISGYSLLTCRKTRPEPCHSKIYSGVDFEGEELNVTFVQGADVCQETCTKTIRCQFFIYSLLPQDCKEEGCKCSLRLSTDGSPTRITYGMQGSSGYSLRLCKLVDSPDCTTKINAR
Chain of Plasma kallikrein (Mus musculus, UniProt P26262) (P26262 391-638 limits assumed): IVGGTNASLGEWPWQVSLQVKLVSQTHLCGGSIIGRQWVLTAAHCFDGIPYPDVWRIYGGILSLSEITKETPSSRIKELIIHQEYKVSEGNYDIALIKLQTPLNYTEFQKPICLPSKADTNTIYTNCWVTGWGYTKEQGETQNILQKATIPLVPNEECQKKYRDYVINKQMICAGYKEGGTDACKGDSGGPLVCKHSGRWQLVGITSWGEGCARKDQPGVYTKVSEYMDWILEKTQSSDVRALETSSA

[23] = molecular target: T1, Urokinase-type plasminogen activator; experiment: Binding affinity to mouse uPA expressed in HEK2936E cells by ITC assay
CT26 [24] = experiment: Antimetastatic activity against GFP-fused mouse CT26 cells allografted in Balb/c mouse assessed as reduction in tumor nodule numbers at 12.3 mg/kg, ip administered daily for 15 days by fluorescence-based assay; assay type: functional, organism-based
In short: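 Lung metastasis model: male Balb/c mice (~20 g, 6/group) given 10^6 GFP-CT-26 cells i.v. with peptide or saline, daily i.p. dosing Day 1–15, sacrificed Day 16. Surface tumor nodules on pleural surfaces counted per lung after soaking in formaldehyde.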

Coagulation factor XI = Coagulation factor XI (Homo sapiens, UniProt P03951); experiment: Inhibition of human factor 11a preincubated for 15 mins followed by chromogenic substrate addition
Chain of Coagulation factor XI (P03951 19-387 limits assumed): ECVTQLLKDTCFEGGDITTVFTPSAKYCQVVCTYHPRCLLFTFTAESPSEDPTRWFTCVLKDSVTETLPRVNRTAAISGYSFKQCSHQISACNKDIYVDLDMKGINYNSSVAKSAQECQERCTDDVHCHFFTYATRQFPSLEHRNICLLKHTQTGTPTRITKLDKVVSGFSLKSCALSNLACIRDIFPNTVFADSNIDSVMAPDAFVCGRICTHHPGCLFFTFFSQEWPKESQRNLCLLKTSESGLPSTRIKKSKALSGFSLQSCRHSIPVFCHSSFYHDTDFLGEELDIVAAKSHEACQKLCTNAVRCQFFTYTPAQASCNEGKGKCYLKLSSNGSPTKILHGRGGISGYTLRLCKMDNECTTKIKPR
Chain of Coagulation factor XI (P03951 388-625 limits assumed): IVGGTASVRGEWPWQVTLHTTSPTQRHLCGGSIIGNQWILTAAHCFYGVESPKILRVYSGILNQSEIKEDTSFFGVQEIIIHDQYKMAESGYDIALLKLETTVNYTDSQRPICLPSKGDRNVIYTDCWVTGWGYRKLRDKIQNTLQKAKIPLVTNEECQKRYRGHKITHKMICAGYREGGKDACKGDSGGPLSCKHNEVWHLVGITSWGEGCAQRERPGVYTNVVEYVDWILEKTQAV

[25] = molecular target: Urokinase-type plasminogen activator (Mus musculus) (UniProt P06869); experiment: Inhibition of the intrinsic peri-cellular uPA in mouse CT26 cells assessed as reduction in cell invasion measured every hour by transwell assay; assay type: cell-based
Plasminogen [26] = molecular target: Plasminogen (Homo sapiens, UniProt P00747); experiment: Inhibition of human plasmin preincubated for 15 mins followed by chromogenic substrate addition
Chain of Plasminogen (Homo sapiens, UniProt P00747) (P00747 97-580 limits assumed): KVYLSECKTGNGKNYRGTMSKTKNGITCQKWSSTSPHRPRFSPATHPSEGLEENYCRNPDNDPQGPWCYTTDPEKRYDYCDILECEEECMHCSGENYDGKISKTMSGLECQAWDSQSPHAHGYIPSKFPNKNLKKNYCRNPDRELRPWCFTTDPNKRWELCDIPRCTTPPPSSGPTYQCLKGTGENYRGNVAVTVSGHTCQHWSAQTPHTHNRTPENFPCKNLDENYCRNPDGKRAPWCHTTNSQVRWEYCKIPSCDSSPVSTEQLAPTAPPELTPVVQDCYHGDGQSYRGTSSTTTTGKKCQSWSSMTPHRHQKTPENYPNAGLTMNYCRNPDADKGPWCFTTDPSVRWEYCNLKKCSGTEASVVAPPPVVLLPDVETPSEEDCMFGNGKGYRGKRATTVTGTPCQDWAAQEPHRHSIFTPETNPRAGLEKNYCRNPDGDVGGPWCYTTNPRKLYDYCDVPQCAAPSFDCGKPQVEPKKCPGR
Chain of Plasminogen (Homo sapiens, UniProt P00747) (P00747 581-810 limits assumed): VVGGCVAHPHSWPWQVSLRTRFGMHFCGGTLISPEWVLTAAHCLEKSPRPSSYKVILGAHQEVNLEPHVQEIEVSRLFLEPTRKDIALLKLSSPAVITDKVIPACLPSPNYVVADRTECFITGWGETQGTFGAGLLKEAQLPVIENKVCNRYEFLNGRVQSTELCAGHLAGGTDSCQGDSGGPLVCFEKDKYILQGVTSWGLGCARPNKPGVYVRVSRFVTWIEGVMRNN

[27] = molecular target: T1, Urokinase-type plasminogen activator; experiment: Inhibition of mouse uPA preincubated for 15 mins followed by chromogenic substrate addition
[28] = system: Lewis lung carcinoma cell line; experiment: Antitumor activity against mouse LLC allografted in C57Bl6/N mouse assessed as inhibition olf tumor growth at 200 mg/kg/day, ip; assay type: functional; settings: read-out: TGI
[29] = system: Lewis lung carcinoma cell line; experiment: Antimetastatic activity against mouse LLC allografted in mouse assessed as reduction in tumor nodule numbers at 100 mg/kg, ip; assay type: functional; parameters: scale not given: the % may be the effect or the level left
[30] = Drug level in blood of mouse LLC allografted in mouse at 100 mg/kg, ip; assay type: ADME, organism-based; settings: in vivo, read-out: Drug uptake

SMILES: CC(=O)N[C@H]1CSSC[C@@H](C(N)=O)NC(=O)[C@H](CC(=O)O)NC(=O)[C@H](CC(C)C)NC(=O)[C@H](Cc2ccc(O)cc2)NC(=O)[C@H](CCCNC(=N)N)NC(=O)[C@H](CO)NC(=O)[C@H](Cc2ccc(O)cc2)NC(=O)[C@H](C)NC(=O)[C@@H]2CCCN2C1=O (Ac-CPAYSRYLDC-NH2; disulfide 1-10)
- Ki [1]: 1.77 µM
- Ki [2]: > 25 µM
- Ki [3]: > 25 µM
- inhibition [4]: 30%
- Activity (CT26 [5]): inactive
- inhibition in vivo at 12.3 mg/kg (CT26 [6]): 36.4%
- Ki [7]: 0.55 µM
- Activity (CT26 [8]): Non-Toxic
- Ki [9]: > 25 µM
- Ki (Prothrombin [10]): > 25 µM
- Ki [11]: > 25 µM
- Activity (CT26 [12]): inactive
- Ki (Prothrombin [13]): > 25 µM
- Activity (CT26 [14]): inactive
- Activity [15]: Non-Toxic
- Activity (CT26 [16]): Active
- Ki [17]: 15 µM
- Ki (Plasma kallikrein [18]): > 25 µM
- Ki [19]: 8.3 µM
- Kd [20]: 0.398 µM
- Ki (Plasminogen [21]): > 25 µM
- Ki (Plasma kallikrein [22]): > 25 µM
- Kd [23]: 0.354 µM
- Activity (CT26 [24]): inactive
- Ki (Coagulation factor XI): > 25 µM
- inhibition [25]: Dose-dependent effect
- Ki (Plasminogen [26]): > 25 µM
- Ki [27]: 0.55 µM

SMILES: N=C(N)c1ccc(CNC(=O)[C@H](CO)NC(=O)[C@@H](CO)NS(=O)(=O)Cc2ccccc2)cc1
- inhibition in vivo at 200 mg/kg/day [28]: 43%
- Activity [29]: 41.5%
- concentration [30]: 1010 µM
